In the library only some 2.2% were active in any assay of this set; here they are far more common.
FLuc stim CS – affects firefly luciferase, flagging false hits in luciferase stimulation screens; P08659; ATPlite luciferase biochemical, luminescence, 10 min; 0 = ATP-free wells, 1 = DMSO control; activation factor at 10 µM; 200,000 tested, under 10 active; AID 1027;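 active = luciferase activation factor, scaled between plate controls, of at least 2 with compound at 10 µM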
Target sequence (P08659 whole entry, looked up): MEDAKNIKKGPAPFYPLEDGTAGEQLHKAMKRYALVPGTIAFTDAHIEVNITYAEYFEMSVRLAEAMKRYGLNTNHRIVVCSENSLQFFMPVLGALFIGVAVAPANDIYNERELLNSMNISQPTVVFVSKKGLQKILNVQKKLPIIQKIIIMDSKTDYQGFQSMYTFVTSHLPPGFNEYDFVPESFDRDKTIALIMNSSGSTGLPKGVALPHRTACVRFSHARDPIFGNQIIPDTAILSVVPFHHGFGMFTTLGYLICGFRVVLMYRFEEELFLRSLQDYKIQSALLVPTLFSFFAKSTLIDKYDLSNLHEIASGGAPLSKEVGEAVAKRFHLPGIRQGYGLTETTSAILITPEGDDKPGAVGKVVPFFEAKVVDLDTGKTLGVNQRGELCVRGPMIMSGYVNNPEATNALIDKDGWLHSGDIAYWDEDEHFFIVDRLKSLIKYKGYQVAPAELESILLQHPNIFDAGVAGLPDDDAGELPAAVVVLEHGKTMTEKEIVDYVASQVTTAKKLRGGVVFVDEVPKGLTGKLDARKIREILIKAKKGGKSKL
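assay system = Luciferase/luciferin detection reagent, cell-free biochemical luciferase assay | also added = ATP substrate | times = 10 min post-reagent at room temperature | measured by = luminescence from luciferase reaction | measure = luciferase activation, seen as luminescence increase over controls | benchmarks = low control with PBS replacing ATP, high control enzyme plus ATP without compound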
NF-kB neuron act – NF-kB expression increase, human neuronal cells; NF-kB reporter expression; active compounds read high; fold change at 12.5 µM; AID 1239; 1.6% of 190,000 active; in the data active = fold change above about 3.3
APP 5'UTR act – activates APP 5'UTR luciferase reporter; SH-SY5Y APP 5'UTR luciferase reporter, luminescence; zero percent = DMSO vehicle wells; activation, % at 2 µM; 1% of 190,000 active;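 active = activation above a set limit, based on mean plus 3 SD of controls, cut at about 140% in these data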
PPC-1+TRAIL kill – compounds killing PPC-1 cancer cells with TRAIL present (potentiator screen, no TRAIL-free arm). 0.41% of 220,000 active. PPC-1 cells + TRAIL, ATPLite viability luminescence. cell killing (% activity), % at 4 µM or 5 µM;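 active = cell killing above 50% in the first pass at 4 µM, then a duplicate retest at 5 µM averaging 50% or more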
C8 TRAIL sens – sensitizes caspase-8 expressing cells to TRAIL | NB7+C8 cells + TRAIL, ATPlite viability luminescence | inhibition (viability loss, TRAIL sensitization), % at 10 µM | 1% of 360,000 active | AID 624354;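 active = compounds causing at least 50% loss of cell viability in the single-dose screen, relative to plate controls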
FLuc inhib CS – counter-screen for luciferase assay inhibitors: firefly luciferase inhibition | AID 1006 | 1.5% of 200,000 active | ATPLite firefly luciferase biochemical luminescence, 10 min | P08659 | inhibition, % at 10 µM;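 active = inhibition above about 50% when tested at 10 µM, limit read from the data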
Large screens that a line does not name were inactive.

O=C(NN=C1CCC(=NNC(=O)c2ccccn2)CC1)c1ccccn1	APP 5'UTR act 171
Cc1cc(C(=O)Cn2ncc(Cl)c(Cl)c2=O)c(C)n1CC(F)(F)F	none
Cc1ccc(Cn2cc(CN3CC(N(C)C)CS3(=O)=O)nn2)cc1 (centres undefined)	none (no result: FLuc stim CS, NF-kB neuron act, APP 5'UTR act, PPC-1+TRAIL kill, FLuc inhib CS)
O=C(c1ccccc1)c1cnc(-c2ccc(Cl)cc2)s1	NF-kB neuron act 6.6
NC(=O)N/N=C/c1cn(-c2ccccc2)nc1-c1cccs1	FLuc inhib CS 70
O=C(c1ccco1)N1CCN(C(=O)c2ccco2)CC1	none (no result: FLuc stim CS, NF-kB neuron act, APP 5'UTR act, PPC-1+TRAIL kill, FLuc inhib CS)
O=C(N/N=C/c1ccc(O)cc1)c1ccc(NC(=O)c2ccccc2Br)cc1	none
O=C(Nc1ccc(N2CCCC2)c(Cl)c1)c1ccc([N+](=O)[O-])o1	NF-kB neuron act 4.3, C8 TRAIL sens 88
COc1cc(-c2nc(-c3ccc(NC(=O)c4ccc5c(c4)OCO5)cc3)no2)cc(OC)c1OC	C8 TRAIL sens 59
CCC/C=N/Nc1nnc(Cc2ccc(OC)c(OC)c2)c(=O)[nH]1	none (no result: FLuc stim CS, NF-kB neuron act, APP 5'UTR act, PPC-1+TRAIL kill, FLuc inhib CS)
O=C(NCc1cccnc1)c1cc(C2CCCCN2C(=O)CCCc2ccccc2)on1 (centres undefined)	none (no result: FLuc stim CS, NF-kB neuron act, APP 5'UTR act, PPC-1+TRAIL kill, FLuc inhib CS)
O=C(NCc1ccccn1)Nc1cccc(Cl)c1	NF-kB neuron act 3.7
c1csc(C2=NNC(=NC3CCCCC3)SC2)c1	APP 5'UTR act 137, FLuc inhib CS 74
COc1ccc(C(=O)N/N=C(/C)c2cccc(NC(=O)c3ccccc3F)c2)cc1	C8 TRAIL sens 59 (no result: FLuc stim CS, NF-kB neuron act, APP 5'UTR act, PPC-1+TRAIL kill, FLuc inhib CS)
CCN(CC)S(=O)(=O)c1ccc(C)c(C(=O)Oc2cccc(-c3cnc4ccccc4n3)c2)c1	none
CCCN(C)C1CN(Cc2cn(Cc3ccc(F)cc3)nn2)S(=O)(=O)C1 (centres undefined)	none (no result: FLuc stim CS, NF-kB neuron act, APP 5'UTR act, PPC-1+TRAIL kill, FLuc inhib CS)
CCc1nc2ccc(C(=O)N3CCN(c4ccccc4)CC3)cn2c1N(CCC(C)C)CCN(C)C	none (no result: FLuc stim CS, NF-kB neuron act, APP 5'UTR act, PPC-1+TRAIL kill, FLuc inhib CS)
Cc1cc2c(cc1C)/C(=N/NC(=O)c1ccccn1)CCC2	none (no result: FLuc stim CS, NF-kB neuron act, APP 5'UTR act, FLuc inhib CS)
O=C1C(N2CCOCC2)=C(n2nnc3ccccc32)C(=O)c2ccccc21	C8 TRAIL sens 94
CN(C)S(=O)(=O)Oc1cccc(C(=O)Nc2ccc(Cl)cc2)c1	NF-kB neuron act 5.3, APP 5'UTR act 141
C(=N\NC1=Nc2cccc3cccc1c23)/c1ccccn1	NF-kB neuron act 6.2, C8 TRAIL sens 71, FLuc inhib CS 66
Cc1ccc2nc(NC(=O)Cc3cccs3)sc2c1	NF-kB neuron act 3.7
Cn1c(COc2ccccc2O)[n+](C)c2ccccc21	none (no result: FLuc stim CS, NF-kB neuron act, APP 5'UTR act, PPC-1+TRAIL kill, FLuc inhib CS)
O=C(Oc1cccc(-c2cnc3ccccc3n2)c1)c1ccco1	NF-kB neuron act 3.5
Nc1nonc1-c1noc(COc2ccccc2Cl)n1	NF-kB neuron act 8.8, APP 5'UTR act 187
O=C(NC1=NCCS1)c1ccc(-c2ccc(Cl)cc2)o1	NF-kB neuron act 4.6, FLuc inhib CS 66
O=C(Nc1ccc(N2CCN(Cc3ccccc3F)CC2)cc1)c1ccc([N+](=O)[O-])o1	C8 TRAIL sens 89 (no result: FLuc stim CS, NF-kB neuron act, APP 5'UTR act, PPC-1+TRAIL kill, FLuc inhib CS)
CN(C(=O)CSc1nnc(NC2CCCCC2)s1)C1CCS(=O)(=O)C1 (centres undefined)	none
CC(=O)c1c(C)[nH]c(C(=O)Nc2nc(-c3ccc(Cl)cc3)cs2)c1C	none
CCc1ccc(N=C2N=C(N)c3ccccc32)cc1	FLuc inhib CS 92
O=C(Nc1ccccc1C(=O)N/N=C/c1ccc(F)cc1)c1ccccc1Br	FLuc inhib CS 74
COC(=O)c1cnc(SCc2ccc(Cl)cc2)n1C	APP 5'UTR act 227
CCOC(=O)CNC(=O)CSc1nc(-c2ccc(OC)cc2)ns1	C8 TRAIL sens 54
COc1cccc(/C=C/C(=O)c2ccc[nH]2)c1	NF-kB neuron act 6.6, APP 5'UTR act 201, FLuc inhib CS 52
CC1=C(C(=O)N2CCCCCC2)CC(CC(=O)NCCN2CCOCC2)C(=O)N1CCC1=CCCCC1 (centres undefined)	none (no result: FLuc stim CS, NF-kB neuron act, APP 5'UTR act, PPC-1+TRAIL kill, FLuc inhib CS)
O=C(Cc1cccs1)Nc1nc2ccccc2s1	NF-kB neuron act 4.2
Cc1ccc(N=Nc2c(O)n(CN3CCOCC3)c3ccccc23)cc1	APP 5'UTR act 167
CCc1ccc(C(=O)COC(=O)[C@@H](NC(N)=O)[C@@H](C)CC)cc1	FLuc inhib CS 89
COc1ccc(OC)c(CN2C(=O)CSCC2(C)C(=O)Nc2c(C)cccc2C)c1 (centres undefined)	none (no result: FLuc stim CS, NF-kB neuron act, APP 5'UTR act, PPC-1+TRAIL kill, FLuc inhib CS)
Cc1csc(NC(=O)Nc2cccc(Cl)c2)n1	NF-kB neuron act 4.6
S=C1NC(c2ccccc2)=CC(c2ccccc2)N1 (centres undefined)	none
CC1(C(=O)NS(=O)(=O)Cc2ccccc2C(F)(F)F)CCN1C(=O)c1ccco1 (centres undefined)	none (no result: FLuc stim CS, NF-kB neuron act, APP 5'UTR act, PPC-1+TRAIL kill, FLuc inhib CS)
O=C(Nc1cccc(Cl)c1)Nc1nc(-c2ccccc2)cs1	none

Screens: PubChem, several laboratories
